Assay outcomes: PubChem, The Scripps Research Institute Molecular Screening Center
Compounds with a hit are over-represented: about 2.3% of the library has one in this group of screens.
pPAFAH FP inh: pPAFAH enzyme inhibitors, primary screen, biochemical, fluorescence polarization, human; AID 463082, 2010; recombinant pPAFAH, FP-rhodamine probe fluorescence polarization; actives 1.5% (n = 330,000); Platelet-activating factor acetylhydrolase (Homo sapiens), Q13093; inhibition, % at 3.39 µM;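 active means inhibition above the mean inhibition across the screen plus 3 SD, cut at about 25% in these data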;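 further: inhibitors block binding of the rhodamine activity-based probe so polarization drops; 0% = enzyme with DMSO and 100% = wells lacking pPAFAH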
mABHD4 FP: ABHD4 inhibitors, primary screen, biochemical, fluorescence polarization, mouse. purified mABHD4, FP-Rh probe fluorescence polarization. inhibition, % at 8.92 µM. actives 0.54% (n = 370,000). AID 720543, 2013;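 active means inhibition exceeding the mean over every tested compound plus 3 SD, cut at about 30% in these data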;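 further: 0% = plate median of compound wells and 100% = S159A mutant with DMSO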
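Assay system: Wild-type mouse ABHD4 protein | Medium: HEPES pH 7.0 buffer, 150 mM NaCl, 0.01% Pluronic F-127 | Incubation: Enzyme–compound pre-incubation 45 min, then probe 60 min, both 25 °C | Technique: Fluorescence polarization with parallel and perpendicular emission, 525/598 nm | Evaluation: % inhibition of FP-Rh probe binding versus controls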
TCR CD3 inh: inhibitors of human TCR-CD3 interaction, primary screen, biochemical, fluorescence, TAMRA-labeled TCR probe. actives 0.37% (n = 360,000). inhibition, % at 9.4 µM. T-cell receptor (TCR); in the data active means inhibition above about 19%;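 further: recombinant mutant TCR 2C K166C tagged with TAMRA read by polarization; 0% = receptor in buffer alone and 100% = receptor with positive control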
SIAE primary: human SIAE inhibitors, primary screen, biochemical, fluorescence polarization, FP-Rh probe, 1536-well HTS | actives 0.69% (n = 370,000) | SIAE FP-Rh probe binding | Sialate O-acetylesterase (Homo sapiens), Q9HAT2 | inhibition, % at 9.66 µM;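 active means inhibition above a cutoff: mean of compounds within the control limits plus 3 SD of those, cut at about 17% in these data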;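 further: 0% = plate median of compound wells and 100% = probe without SIAE protein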
Target sequence (Q9HAT2 whole entry, looked up): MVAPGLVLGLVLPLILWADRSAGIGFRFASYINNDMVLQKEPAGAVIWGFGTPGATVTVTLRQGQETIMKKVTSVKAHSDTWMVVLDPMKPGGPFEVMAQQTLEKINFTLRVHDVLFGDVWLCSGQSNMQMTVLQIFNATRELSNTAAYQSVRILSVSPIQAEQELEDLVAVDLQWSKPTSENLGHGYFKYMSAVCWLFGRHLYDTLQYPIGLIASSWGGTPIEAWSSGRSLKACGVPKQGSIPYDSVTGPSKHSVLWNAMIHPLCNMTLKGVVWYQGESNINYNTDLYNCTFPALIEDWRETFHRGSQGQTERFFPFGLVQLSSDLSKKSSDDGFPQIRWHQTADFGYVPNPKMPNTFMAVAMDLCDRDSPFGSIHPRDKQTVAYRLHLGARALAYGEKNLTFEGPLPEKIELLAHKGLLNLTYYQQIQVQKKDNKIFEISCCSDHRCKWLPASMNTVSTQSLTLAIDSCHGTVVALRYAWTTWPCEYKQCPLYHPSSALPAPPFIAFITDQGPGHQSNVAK
HTRA1 inhibitor: HTRA1 serine protease inhibitors, primary screen, biochemical, fluorescence polarization, HTS. Q92743. actives 0.5% (n = 340,000). recombinant HTRA1, FP-rhodamine activity-based probe. inhibition, % at 5.96 µM; in the data active means inhibition above about 36%;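 further: 0% = enzyme with DMSO and 100% = wells lacking enzyme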
* hit, by the source's call; / = no result given; + = active, no number.

SMILES	pPAFAH FP inh	mABHD4 FP	TCR CD3 inh	SIAE primary	HTRA1 inhibitor
Cc1cc(C)c(OCC(=O)OCC(=O)NCCC2=CCCCC2)c(C)c1	33*	4	4	-4	-5
COC(=O)C(=NNc1c(C)n(C)n(-c2ccccc2)c1=O)C(=O)OC	-1	-3	-5	10	3
CCn1c(NCc2ccc3c(c2)OCO3)nc2ccccc21	2	-3	-9	3	6
CCOC(=O)/C(C#N)=C1/C=C(C)NC(c2ccccc2O)=N1	25*	11	4	-11	5
CSCCC(c1nc2ccccc2[nH]1)n1c(=O)c(-c2ccco2)nc2ccccc21 (stereo not drawn)	/	8	-7	-3	/
CCOC(=O)C1CCN(C(=O)c2cc3cc4cc(OC)ccc4nc3o2)CC1	29*	4	-4	-5	-6
CN(Cc1ccccc1)S(=O)(=O)c1cccc(C(=O)OCc2ccccc2Cl)c1	/	-6	/	5	/
O=C(CSCc1ccccc1Cl)NNC(=S)Nc1ccccc1	29*	3	-8	2	16
CN1C(=O)C[C@@](C#N)(C(=O)N2CCCC2)[C@H]1c1ccccc1	/	4	/	0	/
CCOC(=O)c1c(-c2ccc(OC)cc2)oc2ccc(OCC(N)=O)cc12	4	-7	-7	-4	-16
O=C(NCC1CCCO1)c1cccc2c1C(=O)c1ccc(N3CCC(Cc4ccccc4)CC3)cc1S2(=O)=O (stereo not drawn)	33*	/	/	/	-37
Cc1ccc(-c2noc(CSc3nnc(Cc4ccccc4)n3-c3ccc(Cl)cc3)n2)cc1	25*	-17	-7	-3	-58
Cc1nn(-c2ccccc2)c(C)c1NC(=O)COC(=O)CC(C)c1ccccc1 (stereo not drawn)	27*	3	9	2	7
CCCCCCCc1nc2c(=O)n(C)c3ccccc3c2o1	31*	-1	-3	-1	3
FC(F)(F)c1cccc(Cc2noc(CN(Cc3ccccn3)CC3CCCO3)n2)c1 (stereo not drawn)	33*	11	-8	4	3
Cc1ccccc1NS(=O)(=O)c1ccc(C(=O)N2CCN(c3ccccn3)CC2)cc1	26*	-5	0	-5	-1
Cc1ccc(C)c(NS(=O)(=O)c2ccc(-c3cnc(C4CC4)o3)cc2)c1	33*	-15	0	-13	-41
Nc1[nH]c(C(=O)c2ccccc2)c(-c2ccc(Cl)c(F)c2)c1C(=O)c1c[nH]c2ccccc12	/	5	-6	0	/
CCCCCn1nnnc1C1(C)CCSCC(=O)N1Cc1ccco1 (stereo not drawn)	/	-3	/	0	/
O=c1cc(-c2ccc([N+](=O)[O-])cc2)nc2cc(-c3ccc(F)cc3)[nH]n12	33*	20	-1	1	1
Cc1ccc(S(=O)(=O)N2C3CCCCC3O[C@H]2CC(=O)c2cccs2)cc1 (stereo partly drawn)	/	-6	-6	-4	/
COCCNC(=O)c1ccc(N2CC3CC(C2)c2cccc(=O)n2C3)c(NC(=O)c2c(F)cccc2F)c1 (stereo not drawn)	4	-9	5	-4	3
COc1ccc(NC(=O)N(C)C[C@H]2Oc3ccc(NC(=O)Cc4ccccc4)cc3CC(=O)N([C@H](C)CO)C[C@H]2C)cc1	31*	-3	3	8	-1
Cc1ccc(NCCN(C)C)c2c(=O)c3cc(O)ccc3sc12	/	18	0	13	21
O=C(COc1c(Br)cc(Br)c2cccnc12)Nc1ccccc1F	30*	14	-1	14	27
SMILES	pPAFAH FP inh	mABHD4 FP	TCR CD3 inh	SIAE primary	HTRA1 inhibitor
CC(C)=CCC/C(C)=C/CNC(=O)C[C@H]1C[C@H](C(=O)N(C(C)C)C(C)C)[C@@]2(C)c3[nH]c4cc(-c5ccco5)ccc4c3CCN2C1=O	27*	6	-1	-4	-26
c1ccc(CSC2=NNC(c3ccccn3)S2)cc1 (stereo not drawn)	23	18	-6	7	18
Cc1noc(/C=C/N(C)C)c1S(=O)(=O)N1CCCC(C(=O)NCCC2=CCCCC2)C1 (stereo not drawn)	25*	-10	3	-2	-54
C/C(=N\NC(=O)COc1ccccc1-c1ccccc1)c1ccccn1	13	-12	-6	2	-5
CCC1C/C(=C/c2ccco2)C(=O)/C(=C/c2ccco2)C1 (stereo not drawn)	37*	/	/	/	/
Nc1[nH]c(C(=O)c2ccccc2)c(-c2cccc3ccccc23)c1C(=O)NC1CCCCC1	/	-24	-3	-12	/
COc1ccc(-c2ccc(-c3nc4c(c(=O)[nH]c(=O)n4Cc4ccccc4)n3C)o2)c([N+](=O)[O-])c1	10	9	-4	8	16
COc1ccc(OC)c(N2C(=O)c3ccccc3C2c2nnnn2-c2ccc3c(c2)OCCO3)c1 (stereo not drawn)	/	6	0	16	/
Cc1ccccc1Cc1c(C)nc2c(C(=O)N3CCN(Cc4ccc5c(c4)OCO5)CC3)cnn2c1C	4	27	4	0	0
O=C1NC(=O)C2(CCOc3ccc(F)cc32)N1 (stereo not drawn)	/	-3	3	-8	/
O=C(Nc1ccc(C(O)(C(F)(F)F)C(F)(F)F)cc1)c1ccc(F)cc1Cl	/	-35	/	-11	/
Cc1ccc(-c2ccc(/C=N/NC(N)=S)o2)cc1	7	6	-1	10	-5
CCCc1ccc2oc(C(=O)N3CCC(COC)C3)c(C)c2c1 (stereo not drawn)	27*	-3	2	-6	-9
Cc1noc(C)c1S(=O)(=O)N1CCCC(C(=O)NCCC2=CCCCC2)C1 (stereo not drawn)	1	3	1	3	-5
Cc1cc(Cl)ccc1NC(=O)COC(=O)CCNS(=O)(=O)c1ccccc1	34*	2	10	2	3
CCN(CC)c1ccc2c(-c3ccc(S(=O)(=O)O)cc3S(=O)(=O)[O-])c3ccc(=[N+](CC)CC)cc-3oc2c1	173*	/	/	/	/
O=C(N/N=C/C=C/c1ccco1)/C(=C/c1ccccc1)NC(=O)c1ccccc1	31*	3	0	8	14
Cc1ccc(NC(=O)c2cc(N3C(=O)C4CC=CCC4C3=O)ccc2N2CCOCC2)cc1Cl (stereo not drawn)	26*	/	/	/	-3
Cc1occc(=O)c1OC(=O)Nc1ccc(Cl)c(Cl)c1	-52	-94	73*	-177	-88
O=C(c1cc(S(=O)(=O)N2CCN(c3ccccc3)CC2)ccc1Cl)N1CCCCCCC1	32*	6	1	2	-11
CC(=O)Nc1cc(-c2cccc(F)c2)cn2c(-c3ccccc3)cnc12	/	-1	-1	1	/
CN(CC#Cc1ccccc1)C(N)=NC(=O)/C=C/c1ccccc1	/	1	/	0	/
COc1ccc(NS(=O)(=O)c2ccc3oc(Nc4ccc5c(c4)OCCO5)nc3c2)cc1	26*	-19	-4	-8	-20
